According to publication PMC2118488 (The Journal of Experimental Medicine, 2007):
Ends that are not written are not given here. ABA = azidobenzoic acid, photoreactive group linked to the lysine of the peptide

Experiments:
T1 thymocytes = test: Fetal thymic organ culture; format: cell-based, mouse; conditions: high concentrations (100 μM shown in Fig. 1 D)
Procedure, shortened: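 E15 fetal thymi from T1 β2m−/− Rag−/− TCR transgenic mice were cultured 7 d without peptide or with 1 μM exogenous peptide, with 0.2 μM and 100 μM also shown for two variants. Cells were stained for CD4, CD8α and/or CD8β and read by flow cytometry.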

H-2K^d = H-2K^d (Mus musculus, UniProt P01902); test: Peptide binding to H-2K^d; conditions: unpublished data
H-2K^d, sequence (P01887 21-119): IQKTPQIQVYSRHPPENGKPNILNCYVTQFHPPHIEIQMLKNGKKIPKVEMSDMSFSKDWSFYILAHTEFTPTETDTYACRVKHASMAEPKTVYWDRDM
H-2K^d, sequence (P01902 22-368): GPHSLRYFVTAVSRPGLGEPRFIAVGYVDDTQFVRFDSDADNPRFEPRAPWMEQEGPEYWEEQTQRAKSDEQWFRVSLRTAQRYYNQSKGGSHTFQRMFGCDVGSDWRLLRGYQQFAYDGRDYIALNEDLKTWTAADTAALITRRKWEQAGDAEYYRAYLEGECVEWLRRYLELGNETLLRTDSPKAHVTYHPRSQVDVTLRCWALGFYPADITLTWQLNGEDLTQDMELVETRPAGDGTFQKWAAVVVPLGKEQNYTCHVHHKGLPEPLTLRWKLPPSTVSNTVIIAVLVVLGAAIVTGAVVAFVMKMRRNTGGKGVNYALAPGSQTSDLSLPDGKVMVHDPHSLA

S14 thymocytes = test: Fetal thymic organ culture; format: cell-based, mouse; conditions: S14 TCR transgenic FTOC
Procedure, shortened: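 Fetal thymi (E15) from Rag−/− β2m−/− S14 TCR transgenic mice were cultured for 7 d with peptide variants. Thymocytes were stained for CD4, CD8α and/or CD8β and analysed by flow cytometry.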

Row | Substance | Selection outcome in FTOC at high peptide concentrations (T1 thymocytes) | Affinity for H-2K^d relative to 4P (H-2K^d) | Selecting potential in FTOC (S14 thymocytes)
1 | 4A: variant of SYIPSAEK(ABA)I with proline at position 4 replaced by alanine (SYIASAEK(ABA)I) | could induce negative selection | – | –
2 | 4L: variant of SYIPSAEK(ABA)I with proline at position 4 replaced by leucine (SYILSAEK(ABA)I) | – | fivefold lower affinity than 4P | threshold ligand
3 | 4S: variant of SYIPSAEK(ABA)I with proline at position 4 replaced by serine (SYISSAEK(ABA)I) | could induce negative selection | – | –
